Calls of active or inactive are those of the source. The rule behind the calls is not given here.
Columns and labels:
[1] = Antioxidant activity assessed as DPPH radical scavenging activity; format: functional
[2] = Stability in human MES-SA cells assessed as reduction in quercetin release up to 100 uM by HPLC analysis; format: ADME, cell-based
Method in brief: (§1)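 MES-SA or MES-SA/Dx5 cells were incubated with compound for up to 48 h (0, 24, 48 h). Cell lysates were analysed by HPLC for intact compound and for released quercetin, and half-lives were derived from these measurements.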

[3] = Stability in P-gp over-expressing human MES-SA/Dx5 cells assessed as reduction in quercetin release up to 100 uM by HPLC analysis; format: ADME, cell-based; method in brief: as §1
[4] = Half life in human MES-SA cells up to 100 uM by HPLC analysis; format: ADME, cell-based; method in brief: as §1
[5] = Half life in P-gp over-expressing human MES-SA/Dx5 cells up to 100 uM by HPLC analysis; format: ADME, cell-based; method in brief: as §1
Homo sapiens [6] = organism: Homo sapiens; assay: Inhibition of P-gp in human MES-SA/Dx5 cells assessed as increase in doxorubicin accumulation at 5 uM after 30 mins by flow cytometry relative to control; format: cell-based
Homo sapiens [7] = organism: Homo sapiens; assay: Activity at human P-gp expressed in membranes assessed as stimulation of P-gp ATPase activity at 100 uM after 40 mins in presence of MgATP by […] relative to control
Method in brief: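 Human Pgp membrane, 25 µg, incubated at 37 °C with compound at 100 µM, alongside Na3VO4 (100 µM) and 0.1% DMSO solvent controls. Reaction was started with 5 mM MgATP and run 40 min at 37 °C. Leftover ATP was read as luciferase luminescence after 20 min at room temperature. Activity was taken as the luminescence drop relative to the Na3VO4 sample.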

Homo sapiens [8] = organism: Homo sapiens; assay: Inhibition of P-gp in human MES-SA/Dx5 cells assessed as potentiation of doxorubicin-induced cytotoxicity by measuring fold reduction in doxorubicin EC50 at 5 uM after 72 hrs by MTT assay relative to untreated control; format: cell-based
Method in brief: (§2)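 MES-SA/Dx5 cells were seeded at 5×10^3 per well in complete RPMI-1640 and left 24 h at 37 °C, 5% CO2. Anticancer drug was added at 0.0001–100 µM final, with or without modulator at 5 µM (1% DMSO), for 72 h. Viability was read by MTT at 570 nm and survival % was blank-corrected against 1% DMSO controls. IC50s came from survival curves. Fold reversal = IC50 untreated / IC50 with modulator. Three independent experiments were run, reported as mean ± SD.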

Homo sapiens [9] = organism: Homo sapiens; assay: Inhibition of P-gp in human MES-SA/Dx5 cells assessed as potentiation of actinomycin D-induced cytotoxicity by measuring fold reduction in actinomycin D EC50 at 5 uM after 72 hrs by MTT assay relative to untreated control; format: cell-based; method in brief: as §2
Homo sapiens [10] = organism: Homo sapiens; assay: Inhibition of P-gp in human MES-SA/Dx5 cells assessed as potentiation of vinblastine-induced cytotoxicity by measuring fold reduction in vinblastine EC50 at 5 uM after 72 hrs by MTT assay relative to untreated control; format: cell-based; method in brief: as §2
Homo sapiens [11] = organism: Homo sapiens; assay: Inhibition of P-gp in human MES-SA/Dx5 cells assessed as potentiation of paclitaxel-induced cytotoxicity by measuring fold reduction in paclitaxel EC50 at 5 uM after 72 hrs by MTT assay relative to untreated control; format: cell-based; method in brief: as §2
[12] = Inhibition of P-gp in human MES-SA/Dx5 cells assessed as potentiation of doxorubicin-induced cytotoxicity by measuring compound concentration required for reduction of doxorubicin IC50 by half after 72 hrs by MTT assay; format: cell-based; conditions: MES-SA/Dx5, 72 h
[13] = Inhibition of P-gp in human MES-SA/Dx5 cells assessed as potentiation of actinomycin D-induced cytotoxicity by measuring compound concentration required for reduction of actinomycin D IC50 by half after 72 hrs by MTT assay; format: cell-based; conditions: MES-SA/Dx5, 72 h
[14] = Inhibition of P-gp in human MES-SA/Dx5 cells assessed as potentiation of vinblastine-induced cytotoxicity by measuring compound concentration required for reduction of vinblastine IC50 by half after 72 hrs by MTT assay; format: cell-based; conditions: MES-SA/Dx5, 72 h
[15] = Inhibition of P-gp in human MES-SA/Dx5 cells assessed as potentiation of paclitaxel-induced cytotoxicity by measuring compound concentration required for reduction of paclitaxel IC50 by half after 72 hrs by MTT assay; format: cell-based; conditions: MES-SA/Dx5, 72 h

Row | SMILES | Activity [1] | Stability [2] | Stability [3] | half-life [4] [h] | half-life [5] [h] | fold change (FC) (Homo sapiens [6]) | fold change (FC) (Homo sapiens [7]) | fold change (FC) (Homo sapiens [8]) | fold change (FC) (Homo sapiens [9]) | fold change (FC) (Homo sapiens [10]) | fold change (FC) (Homo sapiens [11]) | EC50 [12] [nM] | EC50 [13] [nM] | EC50 [14] [nM] | EC50 [15] [nM]
1 | O=C(O)CC[C@H](NC(=O)COc1cc(O)c2c(=O)c(O)c(-c3ccc(O)c(O)c3)oc2c1)C(=O)O | Active | Stable | Stable | 30 | 30 | 2.3 | 3.1 | 25.6 | 48.4 | 26 | 34.6 | 2200 | 2300 | 2500 | 2100
2 | O=c1c(O)c(-c2ccc(O)c(O)c2)oc2cc(O)cc(O)c12 | Active |  |  |  |  |  |  | 1.94 | 3.06 | 2.75 | 2.48 |  |  |  | 
3 | O=C(O)CC[C@H](NCCOc1cc(O)c2c(=O)c(O)c(-c3ccc(O)c(O)c3)oc2c1)C(=O)O | Active | Stable | Stable | 56 | 56 | 2.1 | 2.8 | 22.3 | 20.5 | 16.2 | 17.3 | 2800 | 2700 | 2400 | 2500
